The values below come from ChEMBL document CHEMBL1629520, “Synthesis and optimization of antitubercular activities in a series of 4-(aryloxy)phenyl cyclopropyl methanols” (Eur J Med Chem, 2010).

SMILES strings stand for the structures. ≈ marks a conversion by molar mass, not a printed value.

The first assay has as its system Mycobacterium tuberculosis. In words: Antitubercular activity against Mycobacterium tuberculosis H37Rv after 30 days by agar microdilution method. The assay is classed as functional.
Conditions: not given
Summed up:
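Compound dissolved in DMSO; two-fold dilutions added to Middlebrook 7H10 with OADC in slanted tubes, preincubated 24 h at 37 °C. Tubes then streaked with 5 × 10⁵ bacilli of H37Rv harvested from L–J culture into 0.85% saline with 0.05% Tween-80. Incubated 30 days at 37 °C. MIC is the lowest concentration giving complete inhibition of colonies, judged against drug-free control tubes.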
What is called MIC is the least concentration at which growth counts as inhibited. In the case of `OC(c1ccc(OCc2ccc(Br)cc2)cc1)C1CC1` (stereo unspecified), inhibition of growth (MIC) required 6.25 µg/mL (≈ 18.8 µM).
Same read-out and setting: the value for `CC(C)N(CCOc1ccc(COc2ccc(C(=O)C3CC3)cc2)cc1)C(C)C` was 12.5 µg/mL (≈ 31.6 µM).
The compound `COc1cc(COc2ccc(C(O)C3CC3)cc2)ccc1OCCN1CCOCC1` (stereo unspecified) came in with an MIC of 12.5 µg/mL (≈ 30.2 µM).
Regarding `O=[N+]([O-])c1cccc(COc2ccc(C(O)C3CC3)cc2)c1` (stereo unspecified), the minimal inhibitory concentration (MIC) was determined as 6.25 µg/mL (≈ 20.9 µM).
Same read-out and setting: as for `O=C(c1ccc(OCc2cccc(OCCN3CCCCC3)c2)cc1)C1CC1`, the figure is 12.5 µg/mL (≈ 32.9 µM); as for `COc1cc(COc2ccc(C(O)C3CC3)cc2)cc(OC)c1OC` (stereo unspecified), 12.5 µg/mL (≈ 36.3 µM); as for `CN(C)CCOc1ccc(COc2ccc(C(=O)C3CC3)cc2)cc1`, more than 12.5 µg/mL.
Same read-out and setting: as for `OC(c1ccc(OCc2cccc(Br)c2)cc1)C1CC1` (stereo unspecified), the figure is 12.5 µg/mL (≈ 37.5 µM); as for `O=C(c1ccc(OCc2ccc(OCCN3CCOCC3)cc2)cc1)C1CC1`, 6.25 µg/mL (≈ 16.4 µM).
Same read-out and setting: the value for `COc1cc(COc2ccc(C(=O)C3CC3)cc2)ccc1OCCN1CCOCC1` was 6.25 µg/mL (≈ 15.2 µM).
For the compound `OC(c1ccc(OCc2ccc(OCCN3CCOCC3)cc2)cc1)C1CC1` (stereo unspecified), the MIC is 3.12 µg/mL (≈ 8.14 µM).
Regarding `OC(c1ccc(OCc2ccc(OCc3ccccc3)cc2)cc1)C1CC1` (stereo unspecified), the MIC was determined as 3.12 µg/mL (≈ 8.66 µM).
Still for that read-out and setting: the value for `COc1cc(COc2ccc(C(=O)C3CC3)cc2)cc(OC)c1OC` was more than 12.5 µg/mL; that for `O=C(c1ccc(OCc2ccc(OCc3ccccc3)cc2)cc1)C1CC1` was 1.56 µg/mL (≈ 4.35 µM).

System in a further assay: not listed separately
In words: Selectivity index, ratio of IC50 for african green monkey Vero cells to MIC for Mycobacterium tuberculosis H37Rv. The class given is functional.
Conditions: not given
The gist of the method:
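Vero cells seeded at 10,000/well in DMEM with antibiotics and 10% FBS, allowed to adhere overnight (37 °C, 5% CO₂). […] MTS added for 2 h, absorbance read at 490 nm, with DMSO wells taken as 100% survival. IC50 divided by H37Rv agar MIC.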
`OC(c1ccc(OCc2ccc(OCCN3CCOCC3)cc2)cc1)C1CC1` (stereo unspecified): the “Selectivity Index” value was more than 10.
As to `OC(c1ccc(OCc2ccc(OCc3ccccc3)cc2)cc1)C1CC1` (stereo unspecified), the “Selectivity Index” value is reported as more than 10.
Take `O=C(c1ccc(OCc2ccc(OCc3ccccc3)cc2)cc1)C1CC1`: the “Selectivity Index” value was more than 10.

System in a further assay: not listed separately
As to the kind of experiment: Selectivity index, ratio of IC50 for mouse BMDM to MIC for Mycobacterium tuberculosis H37Rv. The assay is classed as functional.
Conditions: not given
The gist of the method:
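Bone-marrow cells flushed with DMEM containing 10% FBS, 15% L-929 conditioned supernatant and non-essential amino acids. Seeded at 10⁵/well and grown 5 days, medium changed every 3rd day. Compounds added in antibiotic-free FBS-DMEM for 48 h. MTS added for 2 h, A490 read, DMSO wells taken as 100%. IC50 divided by H37Rv MIC.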
Regarding `OC(c1ccc(OCc2ccc(OCCN3CCOCC3)cc2)cc1)C1CC1` (stereo unspecified), the Selectivity Index is more than 10.
On the same count and under the same terms, as for `OC(c1ccc(OCc2ccc(OCc3ccccc3)cc2)cc1)C1CC1` (stereo unspecified), the figure is more than 10.
Same read-out and setting: as for `O=C(c1ccc(OCc2ccc(OCc3ccccc3)cc2)cc1)C1CC1`, the figure is more than 10.

System in another assay: not listed separately
As to the kind of experiment: Cytotoxicity against mouse BMDM after 48 hrs by MTS assay. The class given is cell-based.
Conditions: not given
The gist of the method:
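Mouse bone-marrow cells were flushed into DMEM with 10% FBS, 15% L-929 conditioned supernatant and non-essential amino acids. They were plated at 10⁵/well and cultured 5 days at 37 °C, 5% CO₂, with medium changed every 3rd day. Graded compound concentrations were added in antibiotic-free FBS-DMEM for 48 h. MTS was added for 2 h and A490 read, with DMSO wells taken as 100% survival.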
In general terms: Formazan colour is commonly taken as a measure of viable cells.
As usually defined, the IC50 is the concentration that gives 50% inhibition. Turning to `OC(c1ccc(OCc2ccc(OCCN3CCOCC3)cc2)cc1)C1CC1` (stereo unspecified), the IC50 was more than 50 µg/mL.
The same measure, in the same setting: the value for `OC(c1ccc(OCc2ccc(OCc3ccccc3)cc2)cc1)C1CC1` (stereo unspecified) was more than 50 µg/mL; that for `O=C(c1ccc(OCc2ccc(OCc3ccccc3)cc2)cc1)C1CC1` was more than 50 µg/mL.

For a further assay, the system named is Mycobacterium tuberculosis. As to the kind of experiment: Antitubercular activity against Mycobacterium tuberculosis H37Rv infected in swiss mouse assessed as increase in mean survival time at 100 mg/kg, po qd for 28 days measured on day 30.
Conditions: not given
The class given is functional. The gist of the method: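 Outbred female Swiss mice (18–20 g) infected i.v. via lateral vein with 10⁷ CFU H37Rv; groups of 10 formed next day. Test compound given as aqueous suspension at 100 mg/kg, INH at 25 mg/kg; placebo given to infected controls. All dosing oral, daily for 28 days. Mean survival time and % survivors scored at days 30 and 40; lung bacillary load per g determined on day 30.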
As for `OC(c1ccc(OCc2ccc(Br)cc2)cc1)C1CC1` (stereo unspecified), the MST is listed as 23.37.

Another assay deals with Mycobacterium tuberculosis. In words: Antitubercular activity against Mycobacterium tuberculosis H37Rv infected in mouse BMDM assessed as reduction in intracellular CFU at 5 times MIC after 4 weeks relative to control.
Conditions: not given
The arrangement: scale not given: the % may be the effect or the level left. The class given is functional. The gist of the method:
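Murine bone-marrow macrophages cultured 5 days, then infected 3 h with 5 × 10⁶ H37Rv in antibiotic-free DMEM/10% FBS. Extracellular bacteria washed off, and compound added at 5× MIC. After 4 days at 37 °C, 5% CO₂, cells lysed with 0.1% saponin. Lysates serially diluted in saline and plated on 7H11; colonies counted after 4 weeks at 37 °C.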
In the case of `OC(c1ccc(OCc2ccc(Br)cc2)cc1)C1CC1` (stereo unspecified), the Activity was determined as 88%.
On the same count and under the same terms, as for `OC(c1ccc(OCc2ccc(OCCN3CCOCC3)cc2)cc1)C1CC1` (stereo unspecified), the figure is 89%.
Take `OC(c1ccc(OCc2ccc(OCc3ccccc3)cc2)cc1)C1CC1` (stereo unspecified): the Activity was determined as 54%.
In the case of `O=C(c1ccc(OCc2ccc(OCc3ccccc3)cc2)cc1)C1CC1`, the Activity worked out at 0%.

The test system of another assay is Vero. In words: Cytotoxicity against african green monkey Vero cells after 24 hrs by MTS assay. The following applies: Chlorocebus sabaeus. The assay is classed as cell-based. The gist of the method: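 Vero cells were seeded at 10,000/well in DMEM with antibiotics and 10% FBS and left to adhere overnight at 37 °C, 5% CO₂. […] MTS was then added for 2 h and A490 read, with DMSO wells taken as 100% survival.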
Compound `OC(c1ccc(OCc2ccc(OCCN3CCOCC3)cc2)cc1)C1CC1` (stereo unspecified) registered an IC50 of more than 50 µg/mL.
The same measure, in the same setting: as for `OC(c1ccc(OCc2ccc(OCc3ccccc3)cc2)cc1)C1CC1` (stereo unspecified), the figure is more than 50 µg/mL; as for `O=C(c1ccc(OCc2ccc(OCc3ccccc3)cc2)cc1)C1CC1`, more than 50 µg/mL.
